Paper PMC3992281 (Journal of neurochemistry, 2013)

What was measured:
Assay type in all cases: cell-based, rat
[1] = tested on: nicotine-triggered uptake of 45Ca2+ in PC12 cells; experiment: Nicotinic cholinergic signal transduction: 45Ca2+ uptake; conditions: nicotine 60 µM, 45Ca2+ 2 µCi/ml, 5 minutes
Method in brief: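 PC12 cells were plated on poly-L-lysine-coated dishes 2 days ahead and rinsed every 15 min for 1 h at 37°C in secretion buffer (150 mM NaCl, 5 mM KCl, 2 mM CaCl2, 10 mM Hepes, pH 7.4). Cells were exposed to ⁴⁵Ca²⁺ with drugs in Ca²⁺-free buffer for 5 min at room temperature. Uptake was stopped with ice-cold 1 mM LaCl3, followed by lysis and scintillation counting (cpm/well). Results are mean ± SEM.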

[2] = tested on: nicotinic cholinergic-stimulated catecholamine release in PC12 cells; experiment: Nicotine-stimulated norepinephrine secretion from PC12 cells
Method in brief: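 PC12 cells were washed, then stimulated with nicotine (60 µM) in secretion medium in the presence of graded concentrations of the CHGB-derived test peptide. Maximal effect was taken at 10 µM peptide. Human CHGA[352–372] served as the positive control. Norepinephrine release was measured and each experiment was repeated 3 times.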

[3] = tested on: membrane depolarization-stimulated catecholamine release in PC12 cells; experiment: KCl; conditions: KCl 55 mM, CHGB full-length or plasmin-digested, repeated 3 times
Method in brief: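 Rat PC12 cells (passage 10–25) grown in high-glucose DMEM with 10% horse serum and 5% FBS at 37°C in 6% CO2. After washing, cells were stimulated with KCl (55 mM) in secretion medium, with recombinant human CHGB (3.0 µM), either full-length or pre-digested with plasmin (10 µM CHGB, 2 µM plasmin, Tris-Cl pH 8.0, 150 mM NaCl, 1 hr). Three experiments.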

catestatin
inhibition of nicotine-stimulated uptake of 45Ca2+ [1]: ~ 82%
efficacy (maximal effect), inhibition of nicotinic cholinergic secretion ([2]; nicotine 60 µM, at 10 µM peptide): ~ 100%
IC50 ([2]; read-out: potency (IC50) to inhibit nicotinic cholinergic-stimulated catecholamine secretion, nicotine 60 µM, repeated 3 times): 450 nM

B1: CHGB: purified human recombinant mature CHGB (657 residues) with carboxy-terminal … tag, expressed in E. coli (protein, UniProt P05060 21-677, looked up)
Secretogranin-1: MPVDNRNHNEGMVTRCIIEVLSNALSKSSAPPITPECRQVLKTSRKDVKDKETTENENTKFEVRLLRDPADASEAHESSSRGEAGAPGEEDIQGPTKADTEKWAEGGGHSRERADEPQWSLYPSDSQVSEEVKTRHSEKSQREDEEEEEGENYQKGERGEDSSEEKHLEEPGETQNAFLNERKQASAIKKEELVARSETHAAGHSQEKTHSREKSSQESGEETGSQENHPQESKGQPRSQEESEEGEEDATSEVDKRRTRPRHHHGRSRPDRSSQGGSLPSEEKGHPQEESEESNVSMASLGEKRDHHSTHYRASEEEPEYGEEIKGYPGVQAPEDLEWERYRGRGSEEYRAPRPQSEESWDEEDKRNYPSLELDKMAHGYGEESEEERGLEPGKGRHHRGRGGEPRAYFMSDTREEKRFLGEGHHRVQENQMDKARRHPQGAWKELDRNYLNYGEEGAPGKWQQQGDLQDTKENREEARFQDKQYSSHHTAEKRKRLGELFNPYYDPLQWKSSHFERRDNMNDNFLEGEEENELTLNEKNFFPEYNYDWWEKKPFSEDVNWGYEKRNLARVPKLDLKRQYDRVAQLDQLLHYRKKSAEFPDFYDSEEPVSTHQEAENEKDRADQTVLTEDEKKELENLAAMDLELQKIAEKFSQRG
modifications: C-terminal tag
reduction of membrane depolarization-stimulated catecholamine release [3]: ~ 23%
